Assay results reported in ChEMBL document CHEMBL2146397, “The Substrate-Activity-Screening methodology applied to receptor tyrosine kinases: a proof-of-concept study” (Eur J Med Chem, 2012).
Square brackets hold non-standard residues; d marks the D form. Peptide text beside a SMILES is read from it. Trp(6-Cl) = N[C@@H](Cc1c[nH]c2cc(Cl)ccc12)C(=O)O; 3Pal = N[C@@H](Cc1cccnc1)C(=O)O

Biological target: Insulin-like growth factor 1 receptor (Homo sapiens, UniProt P08069)
Assay: Activity at pre-activated human GST-His6-tagged IGF-1R expressed in Sf9 cells assessed as initial phosphorylation rate at 10 uM measured every 2 mins for 60 mins by Michaelis-Menten constant based ADP Quest assay
Outline: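 Reaction buffer was the same plus 0.1 mg/mL BSA, with kinase, peptide substrate and detection reagents. Started with ATP; fluorescence read every 2 min for 60 min; 3 independent experiments.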

Chain of Insulin-like growth factor 1 receptor (P08069 31-736 limits assumed): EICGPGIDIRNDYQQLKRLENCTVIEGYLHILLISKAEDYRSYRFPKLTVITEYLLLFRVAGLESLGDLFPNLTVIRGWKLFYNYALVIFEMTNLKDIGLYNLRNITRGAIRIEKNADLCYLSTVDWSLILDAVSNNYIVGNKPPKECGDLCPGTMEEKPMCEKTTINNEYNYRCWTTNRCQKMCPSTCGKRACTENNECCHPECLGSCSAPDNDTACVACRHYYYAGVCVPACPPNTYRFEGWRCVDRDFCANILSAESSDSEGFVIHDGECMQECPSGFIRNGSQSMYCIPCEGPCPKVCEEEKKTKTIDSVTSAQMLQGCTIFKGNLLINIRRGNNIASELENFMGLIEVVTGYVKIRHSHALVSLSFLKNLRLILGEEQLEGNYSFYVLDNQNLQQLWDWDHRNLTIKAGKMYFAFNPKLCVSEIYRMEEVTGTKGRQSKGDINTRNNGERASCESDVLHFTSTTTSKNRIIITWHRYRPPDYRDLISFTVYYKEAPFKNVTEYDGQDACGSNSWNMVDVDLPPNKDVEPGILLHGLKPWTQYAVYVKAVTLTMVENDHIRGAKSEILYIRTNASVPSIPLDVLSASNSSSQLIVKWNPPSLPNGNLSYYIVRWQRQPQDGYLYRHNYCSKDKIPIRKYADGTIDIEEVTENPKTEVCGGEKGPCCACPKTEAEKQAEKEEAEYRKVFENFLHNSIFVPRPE
Chain of Insulin-like growth factor 1 receptor (P08069 741-1367 limits assumed): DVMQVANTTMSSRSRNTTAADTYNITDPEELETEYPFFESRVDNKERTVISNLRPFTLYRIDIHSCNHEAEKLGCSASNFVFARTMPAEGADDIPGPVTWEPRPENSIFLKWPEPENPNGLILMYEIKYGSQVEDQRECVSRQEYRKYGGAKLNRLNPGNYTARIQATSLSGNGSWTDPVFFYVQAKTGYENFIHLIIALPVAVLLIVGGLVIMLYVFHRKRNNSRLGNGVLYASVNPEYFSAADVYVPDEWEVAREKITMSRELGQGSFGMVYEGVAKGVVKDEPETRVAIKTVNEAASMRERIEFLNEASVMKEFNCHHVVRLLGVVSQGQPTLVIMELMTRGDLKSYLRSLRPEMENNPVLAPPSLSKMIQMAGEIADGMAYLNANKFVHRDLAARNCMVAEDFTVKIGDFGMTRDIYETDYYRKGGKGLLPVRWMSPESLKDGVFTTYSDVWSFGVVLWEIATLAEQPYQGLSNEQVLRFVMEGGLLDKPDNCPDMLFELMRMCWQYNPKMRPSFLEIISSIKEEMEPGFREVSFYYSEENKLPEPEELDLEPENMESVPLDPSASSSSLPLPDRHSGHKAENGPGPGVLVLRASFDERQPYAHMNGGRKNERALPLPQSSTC

| Compound | Activity |
| --- | --- |
| CNC(=O)[C@@H](Cc1c[nH]c2ccccc12)NC(=O)[C@H](CCC(=O)O)NC(=O)[C@H](Cc1ccccc1)NC(=O)[C@H](Cc1ccc(O)cc1)NC(=O)[C@H]1CCCC[C@@H]1C(=O)O | 0.51 nM/s |
| CNC(=O)[C@H](Cc1c[nH]c2ccccc12)NC(=O)[C@H](CCC(=O)O)NC(=O)[C@H](Cc1ccccc1)NC(=O)[C@H](Cc1ccc(O)cc1)NC(=O)[C@@H]1CCCC[C@@H]1C(=O)O | 4.6 nM/s |
| CNC(=O)[C@H](Cc1c[nH]c2ccccc12)NC(=O)[C@H](CCC(=O)O)NC(=O)[C@H](Cc1ccccc1)NC(=O)[C@H](Cc1ccc(O)cc1)NC(=O)[C@@H]1CCCC[C@H]1C(=O)O | 1.1 nM/s |
| CNC(=O)[C@H](Cc1c[nH]c2ccccc12)NC(=O)[C@H](CCC(=O)O)NC(=O)[C@H](Cc1ccccc1)NC(=O)[C@H](Cc1ccc(O)cc1)NC(=O)[C@H]1CCCC[C@@H]1C(=O)O | 10.9 nM/s |
| CNC(=O)[C@H](Cc1ccccc1)NC(=O)[C@H](CCC(=O)O)NC(=O)[C@H](Cc1ccccc1)NC(=O)[C@H](Cc1ccc(O)cc1)NC(=O)C1CCC1C(=O)O (some centres undefined) (HELM PEPTIDE1{[O=C(O)C1CCC1C(=O)[*:2]].Y.F.E.F.[CN[*:1]]}$$$$V2.0) | 1.9 nM/s |
| CNC(=O)[C@H](Cc1ccccc1)NC(=O)[C@H](CCC(=O)O)NC(=O)[C@H](Cc1ccccc1)NC(=O)[C@H](Cc1ccc(O)cc1)NC(=O)[C@@H]1CCCC[C@H]1C(=O)O (HELM PEPTIDE1{[O=C(O)[C@@H]1CCCC[C@H]1C(=O)[*:2]].Y.F.E.F.[CN[*:1]]}$$$$V2.0) | 0.17 nM/s |
| CNC(=O)[C@H](Cc1ccccc1)NC(=O)[C@H](CCC(=O)O)NC(=O)[C@H](Cc1ccccc1)NC(=O)[C@H](Cc1ccc(O)cc1)NC(=O)[C@@H]1CCC[C@H]1C(=O)O (HELM PEPTIDE1{[O=C(O)[C@@H]1CCC[C@H]1C(=O)[*:2]].Y.F.E.F.[CN[*:1]]}$$$$V2.0) | 3.8 nM/s |
| CNC(=O)[C@H](Cc1ccccc1)NC(=O)[C@H](CCC(=O)O)NC(=O)[C@H](Cc1ccccc1)NC(=O)[C@H](Cc1ccc(O)cc1)NC(=O)[C@H]1CCCC[C@@H]1C(=O)O (HELM PEPTIDE1{[O=C(O)[C@H]1CCCC[C@@H]1C(=O)[*:2]].Y.F.E.F.[CN[*:1]]}$$$$V2.0) | 5.2 nM/s |
| CNC(=O)[C@H](Cc1ccccc1)NC(=O)[C@H](CCC(=O)O)NC(=O)[C@H](Cc1ccccc1)NC(=O)[C@H](Cc1ccc(O)cc1)NC(=O)[C@@H]1CCCC[C@@H]1C(=O)O (HELM PEPTIDE1{[O=C(O)[C@H]1CCCC[C@H]1C(=O)[*:2]].Y.F.E.F.[CN[*:1]]}$$$$V2.0) | 1.1 nM/s |
| CNC(=O)[C@H](Cc1ccccc1)NC(=O)[C@H](CCC(=O)O)NC(=O)[C@H](Cc1ccccc1)NC(=O)[C@H](Cc1ccc(O)cc1)NC(=O)[C@H]1CCC[C@@H]1C(=O)O (HELM PEPTIDE1{[O=C(O)[C@H]1CCC[C@@H]1C(=O)[*:2]].Y.F.E.F.[CN[*:1]]}$$$$V2.0) | 0.24 nM/s |
| CNC(=O)[C@H](Cc1ccccc1)NC(=O)[C@H](CCC(=O)O)NC(=O)[C@H](Cc1ccccc1)NC(=O)[C@H](Cc1ccc(O)cc1)NC(=O)c1ccccc1[N+](=O)[O-] (HELM PEPTIDE1{[O=C(c1ccccc1[N+](=O)[O-])[*:2]].Y.F.E.F.[CN[*:1]]}$$$$V2.0) | 4.6 nM/s |
| CNC(=O)[C@H](Cc1c[nH]c2ccccc12)NC(=O)[C@H](CCC(=O)O)NC(=O)[C@H](Cc1ccccc1)NC(=O)[C@H](Cc1ccc(O)cc1)NC(=O)c1ccccc1[N+](=O)[O-] (HELM PEPTIDE1{[O=C(c1ccccc1[N+](=O)[O-])[*:2]].Y.F.E.W.[CN[*:1]]}$$$$V2.0) | 3.3 nM/s |
| CNC(=O)[C@H](Cc1ccc(Cl)cc1)NC(=O)[C@H](CCC(=O)O)NC(=O)[C@H](Cc1ccccc1)NC(=O)[C@H](Cc1ccc(O)cc1)NC(=O)[C@H](CC(=O)O)NC(C)=O (HELM PEPTIDE1{[ac].D.Y.F.E.[O=C([C@H](Cc1ccc(Cl)cc1)N[*:1])[*:2]].[CN[*:1]]}$$$$V2.0) | 2.6 nM/s |
| CNC(=O)[C@H](Cc1ccc2ccccc2c1)NC(=O)CNC(=O)[C@H](Cc1ccccc1)NC(=O)[C@H](Cc1ccc(O)cc1)NC(=O)[C@H](CC(=O)O)NC(C)=O (HELM PEPTIDE1{[ac].D.Y.F.G.[O=C([C@H](Cc1ccc2ccccc2c1)N[*:1])[*:2]].[CN[*:1]]}$$$$V2.0) | 0.24 nM/s |
| CNC(=O)[C@H](Cc1ccc(Cl)c(Cl)c1)NC(=O)CNC(=O)[C@H](Cc1ccccc1)NC(=O)[C@H](Cc1ccc(O)cc1)NC(=O)[C@H](CC(=O)O)NC(C)=O (HELM PEPTIDE1{[ac].D.Y.F.G.[O=C([C@H](Cc1ccc(Cl)c(Cl)c1)N[*:1])[*:2]].[CN[*:1]]}$$$$V2.0) | 0.55 nM/s |
| CNC(=O)[C@H](Cc1ccc(Cl)cc1)NC(=O)CNC(=O)[C@H](Cc1ccccc1)NC(=O)[C@H](Cc1ccc(O)cc1)NC(=O)[C@H](CC(=O)O)NC(C)=O (HELM PEPTIDE1{[ac].D.Y.F.G.[O=C([C@H](Cc1ccc(Cl)cc1)N[*:1])[*:2]].[CN[*:1]]}$$$$V2.0) | 0.47 nM/s |
| CNC(=O)[C@H](Cc1ccc(Cl)cc1)NC(=O)[C@H](CCC(=O)O)NC(=O)[C@H](Cc1ccccc1)NC(=O)[C@H](Cc1ccc(O)cc1)NC(=O)[C@H](CCC(=O)O)NC(C)=O (HELM PEPTIDE1{[ac].E.Y.F.E.[O=C([C@H](Cc1ccc(Cl)cc1)N[*:1])[*:2]].[CN[*:1]]}$$$$V2.0) | 0.26 nM/s |

The next lines start with the values.

| Activity | Compound |
| --- | --- |
| 0.09 nM/s | CNC(=O)[C@@H](Cc1c[nH]c2ccccc12)NC(=O)CNC(=O)[C@H](Cc1ccccc1)NC(=O)[C@H](Cc1ccc(O)cc1)NC(=O)[C@H](CC(=O)O)NC(C)=O |
| 0.28 nM/s | CNC(=O)[C@@H](Cc1c[nH]c2ccccc12)NC(=O)[C@H](CCC(=O)O)NC(=O)[C@H](Cc1ccccc1)NC(=O)[C@H](Cc1ccc(O)cc1)NC(=O)[C@H](CC(=O)O)NC(C)=O |
| 1.7 nM/s | CNC(=O)[C@H](Cc1c[nH]c2ccccc12)NC(=O)CNC(=O)[C@H](Cc1ccccc1)NC(=O)[C@H](Cc1ccc(O)cc1)NC(=O)[C@H](CC(=O)O)NC(C)=O |
| 6.2 nM/s | CNC(=O)[C@H](Cc1c[nH]c2ccccc12)NC(=O)[C@H](CCC(=O)O)NC(=O)[C@H](Cc1ccccc1)NC(=O)[C@H](Cc1ccc(O)cc1)NC(=O)[C@H](CC(=O)O)NC(C)=O |
| 2.5 nM/s | CNC(=O)[C@H](Cc1c[nH]c2ccccc12)NC(=O)[C@H](CCC(=O)O)NC(=O)[C@H](Cc1ccccc1)NC(=O)[C@H](Cc1ccc(O)cc1)NC(=O)[C@H](CCC(=O)O)NC(C)=O |
| 1 nM/s | CNC(=O)[C@H](Cc1c[nH]c2cc(Cl)ccc12)NC(=O)[C@H](CCC(=O)O)NC(=O)[C@H](Cc1ccccc1)NC(=O)[C@H](Cc1ccc(O)cc1)NC(=O)[C@H](Cc1cccnc1)NC(C)=O (Ac-[3Pal]YFE[Trp(6-Cl)]-NHMe) |
| 4.3 nM/s | CNC(=O)[C@H](Cc1c[nH]c2ccccc12)NC(=O)[C@H](CCC(=O)O)NC(=O)[C@H](Cc1ccccc1)NC(=O)[C@H](Cc1ccc(O)cc1)NC(=O)C1CCC1C(=O)O (some centres undefined) (HELM PEPTIDE1{[O=C(O)C1CCC1C(=O)[*:2]].Y.F.E.W.[CN[*:1]]}$$$$V2.0) |
| 0.25 nM/s | CNC(=O)[C@H](Cc1ccccc1)NC(=O)[C@H](CCC(=O)O)NC(=O)[C@H](Cc1ccccc1)NC(=O)[C@H](Cc1ccc(O)cc1)NC(=O)CCC(=O)O (HELM PEPTIDE1{[O=C(O)CCC(=O)[*:2]].Y.F.E.F.[CN[*:1]]}$$$$V2.0) |
| 1.45 nM/s | CNC(=O)[C@H](Cc1c[nH]c2ccccc12)NC(=O)[C@H](CCC(=O)O)NC(=O)[C@H](Cc1ccccc1)NC(=O)[C@H](Cc1ccc(O)cc1)NC(=O)CCC(=O)O (HELM PEPTIDE1{[O=C(O)CCC(=O)[*:2]].Y.F.E.W.[CN[*:1]]}$$$$V2.0) |
| 5.4 nM/s | CNC(=O)[C@H](Cc1c[nH]c2ccccc12)NC(=O)[C@H](CCC(=O)O)NC(=O)[C@H](Cc1ccccc1)NC(=O)[C@H](Cc1ccc(O)cc1)NC(=O)[C@@H]1CCC[C@H]1C(=O)O (HELM PEPTIDE1{[O=C(O)[C@@H]1CCC[C@H]1C(=O)[*:2]].Y.F.E.W.[CN[*:1]]}$$$$V2.0) |
| 0.84 nM/s | CNC(=O)[C@H](Cc1c[nH]c2ccccc12)NC(=O)[C@H](CCC(=O)O)NC(=O)[C@H](Cc1ccccc1)NC(=O)[C@H](Cc1ccc(O)cc1)NC(=O)[C@H]1CCC[C@@H]1C(=O)O (HELM PEPTIDE1{[O=C(O)[C@H]1CCC[C@@H]1C(=O)[*:2]].Y.F.E.W.[CN[*:1]]}$$$$V2.0) |
| 1.7 nM/s | CNC(=O)[C@H](Cc1ccccc1)NC(=O)[C@H](CCC(=O)O)NC(=O)[C@H](Cc1ccccc1)NC(=O)[C@H](Cc1ccc(O)cc1)NC(=O)[C@H](CC(=O)O)NC(C)=O (HELM PEPTIDE1{[ac].D.Y.F.E.F.[CN[*:1]]}$$$$V2.0) |
| 6.7 nM/s | CNC(=O)[C@H](Cc1c[nH]c2cc(Cl)ccc12)NC(=O)[C@H](CCC(=O)O)NC(=O)[C@H](Cc1ccccc1)NC(=O)[C@H](Cc1ccc(O)cc1)NC(=O)[C@H](CC(=O)O)NC(C)=O (HELM PEPTIDE1{[ac].D.Y.F.E.[O=C([C@H](Cc1c[nH]c2cc(Cl)ccc12)N[*:1])[*:2]].[CN[*:1]]}$$$$V2.0) |
| 3.4 nM/s | CNC(=O)[C@H](Cc1ccc2ccccc2c1)NC(=O)[C@H](CCC(=O)O)NC(=O)[C@H](Cc1ccccc1)NC(=O)[C@H](Cc1ccc(O)cc1)NC(=O)[C@H](CC(=O)O)NC(C)=O (HELM PEPTIDE1{[ac].D.Y.F.E.[O=C([C@H](Cc1ccc2ccccc2c1)N[*:1])[*:2]].[CN[*:1]]}$$$$V2.0) |
| 2.1 nM/s | CNC(=O)[C@H](Cc1ccc(Cl)c(Cl)c1)NC(=O)[C@H](CCC(=O)O)NC(=O)[C@H](Cc1ccccc1)NC(=O)[C@H](Cc1ccc(O)cc1)NC(=O)[C@H](CC(=O)O)NC(C)=O (HELM PEPTIDE1{[ac].D.Y.F.E.[O=C([C@H](Cc1ccc(Cl)c(Cl)c1)N[*:1])[*:2]].[CN[*:1]]}$$$$V2.0) |
| 2.1 nM/s | CNC(=O)[C@H](Cc1c[nH]c2cc(Cl)ccc12)NC(=O)CNC(=O)[C@H](Cc1ccccc1)NC(=O)[C@H](Cc1ccc(O)cc1)NC(=O)[C@H](CC(=O)O)NC(C)=O (HELM PEPTIDE1{[ac].D.Y.F.G.[O=C([C@H](Cc1c[nH]c2cc(Cl)ccc12)N[*:1])[*:2]].[CN[*:1]]}$$$$V2.0) |
| 3.3 nM/s | CNC(=O)[C@H](Cc1c[nH]c2cc(Cl)ccc12)NC(=O)[C@H](CCC(=O)O)NC(=O)[C@H](Cc1ccccc1)NC(=O)[C@H](Cc1ccc(O)cc1)NC(=O)[C@H](CCC(=O)O)NC(C)=O (HELM PEPTIDE1{[ac].E.Y.F.E.[O=C([C@H](Cc1c[nH]c2cc(Cl)ccc12)N[*:1])[*:2]].[CN[*:1]]}$$$$V2.0) |
